From ChEMBL document CHEMBL4376883, “Discovery and Optimization of Small Molecules Targeting the Protein-Protein Interaction of Heat Shock Protein 90 (Hsp90) and Cell Division Cycle 37 as Orally Active Inhibitors for the Treatment of Colorectal Cancer” (J Med Chem, 2020) come the findings set out here.

A short description of series [1]: Toxicity in human HCT116 cells xenografted BALB/c mouse assessed as body weight loss at 40 to 80 mg/kg, po administered once daily for 21 days measured at 3 days interval during compound dosing. The class given is organism-based. Conditions: in vivo. A digest of the protocol:
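BALB/c nude mice (6 weeks old) carried flank HCT116 xenografts (1×10^7 cells with Matrigel, 3:1). Dosing started at mean tumor volume 125 mm³: oral 40 or 80 mg/kg daily for 21 days, vehicle 0.9% saline with 5% DMSO. Body weight was recorded every 3 days; n = 6.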

Series [2] in a line: Toxicity in human HCT116 cells xenografted BALB/c mouse assessed as effect on spleen at 40 to 80 mg/kg, po administered once daily for 21 days measured post-last dose by H and E staining-based imaging analysis. Format: organism-based. Conditions: in vivo, 504 h. In a few lines: (§1)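 Same xenograft model in BALB/c nude mice with oral daily dosing at 40 or 80 mg/kg in 5% DMSO/saline for 21 days. After sacrifice, organs were fixed in 4% formaldehyde, paraffin-embedded, sectioned at 4 μm and H&E-stained for light-microscopy imaging.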

The nature of series [3]: Toxicity in human HCT116 cells xenografted BALB/c mouse assessed as effect on lung at 40 to 80 mg/kg, po administered once daily for 21 days measured post-last dose by H and E staining-based imaging analysis. Format: organism-based. Conditions: in vivo, 504 h. In a few lines: as §1
A short description of series [4]: Toxicity in human HCT116 cells xenografted BALB/c mouse assessed as effect on liver at 40 to 80 mg/kg, po administered once daily for 21 days measured post-last dose by H and E staining-based imaging analysis. The class given is organism-based. Conditions: in vivo, 504 h. A digest of the protocol:
as §1

A short description of series [5]: Toxicity in human HCT116 cells xenografted BALB/c mouse assessed as effect on heart at 40 to 80 mg/kg, po administered once daily for 21 days measured post-last dose by H and E staining-based imaging analysis. Conditions: in vivo, 504 h. The class given is organism-based. A digest of the protocol: as §1
Series [6] is described as follows: Toxicity in human HCT116 cells xenografted BALB/c mouse assessed as effect on kidney at 40 to 80 mg/kg, po administered once daily for 21 days measured post-last dose by H and E staining-based imaging analysis. Format: organism-based. Conditions: in vivo, 504 h. In a few lines: as §1
Series [7] is described as follows: Permeability of the compound at pH 7.4 by PAMPA. The class given is ADME. Conditions: read-out: permeability. A digest of the protocol: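 Permeability coefficient (Pe) was measured at pH 7.4 by double-sink PAMPA.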
Series [8] in a line: Stability of the compound in mouse plasma assessed as parent compound remaining at 1 uM measured after 30 mins by LC-MS/MS analysis. The class given is ADME, cell-free. Conditions: read-out: Stability. In a few lines: (§2)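 Compound diluted from 10 mM DMSO stock to 1 μM in mouse or human plasma and held at 37 °C in a water bath. Reactions were stopped with acetonitrile at 0, 10, 30, 60 and 90 min. Parent compound was quantified by LC-MS/MS as % remaining.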

In series [9] the target is T1, Heat shock protein HSP90 (Homo sapiens, UniProt P07900+P08238). In words: Binding affinity to recombinant […] HSP90 N-terminal domain (9 to 236 residues) (unknown origin) expressed in Escherichia coli BL21 (DE3) by isothermal calorimetric method. A digest of the protocol: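 ITC: 50 µM Hsp90 in the cell and 300 µM compound in the syringe, both in 20 mM Tris-HCl, 150 mM NaCl, pH 7.4. Nineteen injections at 180 s intervals with stirring at 1000 rpm.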

The nature of series [10]: Stability of the compound in human plasma assessed as parent compound remaining at 1 uM measured after 10 mins by LC-MS/MS analysis. Format: ADME, cell-free. Conditions: read-out: Stability. A digest of the protocol: as §2
For series [11], the target named is T1, Heat shock protein HSP90. Put plainly: Inhibition of recombinant full-length HSP90 ATPase activity N-terminal domain (9 to 236 residues) (unknown origin) expressed in Escherichia coli BL21 (DE3) measured after 1 hr by ADP hunter plus assay.
Series [12] concerns the target T1, Heat shock protein HSP90. In words: Binding affinity to recombinant […] biotinylated-HSP90 N-terminal domain (9 to 236 residues) (unknown origin) expressed in Escherichia coli BL21 (DE3) by biolayer interferometry. A digest of the protocol:
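Biotinylated Hsp90 (100 µg/mL) loaded onto streptavidin sensors prewetted 10 min in PBS with 0.05% BSA and 0.01% Tween 20. Analyte binding measured at 28 °C. Double reference subtraction applied; data fitted to a 1:1 model with K_D = K_off/K_on.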

Series [13] in a line: Half life in mouse liver microsomes at 10 uM preincubated for 5 mins followed by NADPH addition by LC-MS/MS analysis. Format: ADME, Microsome. In a few lines:
(§3)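 Compound at 10 µM preincubated 5 min at 37 °C with human or mouse liver microsomes (0.5 mg/mL) in 100 mM phosphate, pH 7.4. Reaction started with 1 mM NADPH, stopped with cold acetonitrile, centrifuged and analysed by LC-MS/MS.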

Series [14] is described as follows: Stability of the compound in mouse plasma assessed as parent compound remaining at 1 uM measured immediately by LC-MS/MS analysis. Format: ADME, cell-free. Conditions: read-out: Stability. A digest of the protocol: as §2
Series [15] in a line: Clearance in mouse liver microsomes at 10 uM preincubated for 5 mins followed by NADPH addition by LC-MS/MS analysis. The class given is ADME, Microsome. Conditions: read-out: CLH. A digest of the protocol: as §3
Series [16] relates to HCT-116. Put plainly: Antiproliferative activity against human HCT116 cells measured after 72 hrs by CCK8 assay. Conditions: HCT-116, 72 h. Format: functional, cell-based. In a few lines: (§4)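 Cells grown in RPMI 1640 with 10% FBS at 37 °C, 5% CO2; STR-authenticated and mycoplasma-checked. Seeded at 3000-5000 cells/well and left 24 h. Serial compound dilutions added for 72 h, with matched DMSO as control. Viability read by CCK8 kit using the standard protocol. IC50 values derived from at least three parallel experiments.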

Series [17] can be described thus: Stability of the compound in mouse plasma assessed as parent compound remaining at 1 uM measured after 10 mins by LC-MS/MS analysis. Format: ADME, cell-free. Conditions: read-out: Stability. In a few lines:
as §2

Series [18] can be described thus: Stability of the compound in mouse plasma assessed as parent compound remaining at 1 uM measured after 90 mins by LC-MS/MS analysis. The class given is ADME, cell-free. Conditions: read-out: Stability. A digest of the protocol:
as §2

The test system of series [19] is A549. In words: Antiproliferative activity against human A549 cells measured after 72 hrs by CCK8 assay. The class given is functional, cell-based. Conditions: A549, 72 h. In a few lines:
as §4

Series [20] in a line: Stability of the compound in mouse plasma assessed as parent compound remaining at 1 uM measured after 60 mins by LC-MS/MS analysis. Conditions: read-out: Stability. Format: ADME, cell-free. A digest of the protocol:
as §2

Series [21] deals with L02. In words: Cytotoxicity against human L02 cells measured after 72 hrs by CCK8 assay. The class given is functional, cell-based. Conditions: L02, 72 h. A digest of the protocol:
as §4

Series [22] in a line: Stability of the compound in human plasma assessed as parent compound remaining at 1 uM measured after 90 mins by LC-MS/MS analysis. Format: ADME, cell-free. Conditions: read-out: Stability. A digest of the protocol: as §2
Series [23] in a line: Stability of the compound in human plasma assessed as parent compound remaining at 1 uM measured after 30 mins by LC-MS/MS analysis. Format: ADME, cell-free. Conditions: read-out: Stability. In a few lines:
as §2

Series [24] is described as follows: Distribution coefficient, log D of the compound at pH 7.4 by potentiometric titration method. Format: physicochemical. Conditions: octanol/water. In a few lines: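 log D at pH 7.4 measured by potentiometric titration on a Gemini Profiler.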
Series [25] can be described thus: Clearance in human liver microsomes at 10 uM preincubated for 5 mins followed by NADPH addition by LC-MS/MS analysis. Format: ADME, Microsome. Conditions: read-out: CLH. A digest of the protocol:
as §3

Series [26] is described as follows: Half life in human liver microsomes at 10 uM preincubated for 5 mins followed by NADPH addition by LC-MS/MS analysis. Format: ADME, Microsome. A digest of the protocol: as §3
A short description of series [27]: Stability of the compound in human plasma assessed as parent compound remaining at 1 uM measured immediately by LC-MS/MS analysis. The class given is ADME, cell-free. Conditions: read-out: Stability. A digest of the protocol:
as §2

Series [28] is described as follows: Stability of the compound in human plasma assessed as parent compound remaining at 1 uM measured after 60 mins by LC-MS/MS analysis. The class given is ADME, cell-free. Conditions: read-out: Stability. A digest of the protocol: as §2

Take `Cc1cc(C)c(S(=O)(=O)N(CC(=O)O)c2ccc(Nc3ccnc(N4CCNCC4)n3)cc2)c(C)c1.Cl`: the Activity result in series [1], in series [2], in series [3], in series [4], in series [5] and in series [6] was “Non-Toxic” in each case.

For the molecule `Cc1cc(C)c(S(=O)(=O)N(CC(=O)O)c2ccc(Nc3ccnc(N4CCCC4)n3)cc2)c(C)c1`, the Papp in series [7] stood at 70.4 ×10⁻⁶ cm/s. The remaining at 0.5 h, 1 µM in series [8] was 86%; in series [23] it was 92%. Further, the figures for the Kd in series [9] and in series [12] were 7.81 µM and 7.41 µM, respectively. The remaining at 10 min, 1 µM came to 101% in [10] and 100% in series [17]. The IC50 is above 100 µM in series [11], 10.2 µM in series [16], 55.7 µM in series [19] and above 50 µM in series [21]. Besides, the values for the half-life at 10 µM in series [13] and in series [26] were 16.8 min and 30.4 min, respectively. For the same molecule, the remaining at 0 min, 1 µM in series [14] and in series [27] was 100% in each case. Also, the microsomal CLint at 10 µM is 59 µL/min/mg in [15] and 32.6 µL/min/mg in [25]. Moreover, the remaining at 1.5 h, 1 µM came out at 59% in series [18] and 62% in [22]. In addition, the remaining at 1 h, 1 µM in series [20] came to 71%; in series [28] it was 76%. The molecule also showed a logD in [24] of 1.67.

Turning to `Cc1cc(C)c(S(=O)(=O)N(CC(=O)O)c2ccc(Nc3ccnc(N4CCCC4)n3)cc2)c(C)c1.[Cl-].[Na+]`, the Activity result in series [1], in [2], in series [3], in series [4], in [5] and in series [6] was “Non-Toxic” each time.
